Experiment [1] relates to Mycobacterium tuberculosis. As to the kind of experiment: Antimycobacterial activity against Mycobacterium tuberculosis H37Ra ATCC 25177 after 4 days by MTT assay. To be noted: H37Ra ATCC 25177, 96 h. It counts as functional. In outline: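 Inoculum from a frozen bacterial pellet diluted into fresh medium to a final 5×10⁵ CFU/mL, dispensed onto compound in quadruplicate wells. DMSO-only wells served as negative control and rifampicin at 250 ng/mL as positive control. Incubated 4 days at 37 °C, then MTT added for a further 12 h. After subtracting media-only blanks, % inhibition = (1 − Σtest/Σcontrol)×100.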
In general terms: Tetrazolium assays rely on reduction of a dye to a coloured formazan, in cell work by metabolically active cells.

In the next experiment the test system is Candida albicans. As to the kind of experiment: Antifungal activity against Candida albicans at 50 ug/mL. It counts as functional, organism-based.
For the next experiment, the system named is Staphylococcus aureus. Briefly: Antibacterial activity against Staphylococcus aureus at 50 ug/mL. It counts as functional, organism-based.
The test system of the next experiment is Bacillus subtilis. As to the kind of experiment: Antibacterial activity against Bacillus subtilis at 50 ug/mL. In kind it is functional, organism-based.
The next experiment concerns Escherichia coli. As to the kind of experiment: Antibacterial activity against Escherichia coli at 50 ug/mL. It counts as functional, organism-based.

Structures are written as SMILES. Values after ≈ are worked out from the molar mass of the structure shown. Active and inactive are the calls of the source. The calls are words filed in the database; no cut-off is given here.

As to `CC(C)/C(=C\C[C@@H](C)[C@H]1CC[C@H]2C3=CC[C@H]4C[C@H](N(C)C)CC[C@]4(C)[C@H]3CC[C@]12C)CCN(C)C`, the minimum inhibitory concentration (MIC) in experiment [1] was 3.6 µg/mL (≈ 7.46 µM). Also, the outcome in the experiment on Candida albicans was Active. Also, the outcome with Staphylococcus aureus, in the experiment on Bacillus subtilis and in the experiment on Escherichia coli was inactive.
Compound `CC(C)/C(=C\C[C@@H](C)[C@H]1CC[C@H]2C3=CC[C@H]4C[C@H](N(C)C)[C@@H](O)C[C@]4(C)[C@H]3CC[C@]12C)CCN(C)C` returned a minimum inhibitory concentration (MIC) in experiment [1] of 15.8 µg/mL (≈ 31.7 µM). For the same compound, in the experiment on Candida albicans, the result was Active. For the same compound, the result with Staphylococcus aureus, with Bacillus subtilis and with Escherichia coli was inactive.

For orientation: MIC means the least concentration at which growth counts as inhibited. Low readings indicate a more susceptible organism, high ones a less susceptible organism.

(Values after ChEMBL document CHEMBL3085745, “Plakinamine M, a steroidal alkaloid from the marine sponge Corticium sp” (2013).)
